Among the data in ChEMBL document CHEMBL4339195, “Di-aryl Sulfonamide Motif Adds π-Stacking Bulk in Negative Allosteric Modulators of the NMDA Receptor” (ACS Med Chem Lett, 2019) are residual activity, IC50 and inhibition values, retold here.

Structures are written as SMILES. Activity calls are given as the source filed them. The calls are words filed in the database; no cut-off is given here.

For assay [1], the target named is T1, Glutamate NMDA receptor; Grin1/Grin2c (Rattus norvegicus) (UniProt P35439+Q00961). The experiment in a line: Negative allosteric modulation of recombinant rat GluN1/GluN2C expressed in Xenopus laevis oocytes assessed as inhibition of glutamate/glycine-induced current response at 30 uM at -40 mV holding potential by two-electrode voltage clamp method relative to glutamate/glycine. The class given is cell-based. To be noted: values are per cent of control. The gist of the method:
(§1)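 Oocytes recorded while the drug is co-applied with a maximally effective 100 µM glutamate plus 30 µM glycine. Response is expressed as percent of the glutamate/glycine control. IC50 comes from a Hill fit to the average composite concentration-response curve. 8-16 oocytes from 2-3 frogs per compound and receptor.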
Background: Two-electrode voltage clamp holds a large cell at a set potential and records current.

The target of assay [2] is T2, Ionotropic glutamate receptor NMDA 1/2D (Rattus norvegicus) (UniProt P35439+Q62645). Nature of the assay: Negative allosteric modulation of recombinant rat GluN1/GluN2D expressed in Xenopus laevis oocytes assessed as inhibition of glutamate/glycine-induced current response at 30 uM at -40 mV holding potential by two-electrode voltage clamp method relative to glutamate/glycine. The class given is cell-based. The following applies: values are per cent of control. A digest of the protocol: as §1

In assay [3] the target is Glutamate NMDA receptor; Grin1/Grin2a (Rattus norvegicus, UniProt P35439+Q00959). Nature of the assay: Negative allosteric modulation of recombinant rat GluN1/GluN2A expressed in Xenopus laevis oocytes assessed as inhibition of glutamate/glycine-induced current response at -40 mV holding potential by two-electrode voltage clamp method. Type of assay: cell-based. A digest of the protocol:
as §1

The target in assay [4] is T2, Ionotropic glutamate receptor NMDA 1/2D (Rattus norvegicus). The experiment in a line: Negative allosteric modulation of recombinant rat GluN1/GluN2D expressed in Xenopus laevis oocytes assessed as residual glutamate/glycine-induced current response at 10 uM at -40 mV holding potential by two-electrode voltage clamp method relative to glutamate/glycine.
The target in assay [5] is Glutamate NMDA receptor; Grin1/Grin2a (Rattus norvegicus) (UniProt P35439+Q00959). Nature of the assay: Negative allosteric modulation of recombinant rat GluN1/GluN2A expressed in Xenopus laevis oocytes assessed as remaining glutamate/glycine-induced current response at 6 uM at -40 mV holding potential by two-electrode voltage clamp method relative to glutamate/glycine.
The target in assay [6] is T1, Glutamate NMDA receptor; Grin1/Grin2c (Rattus norvegicus). Nature of the assay: Negative allosteric modulation of recombinant rat GluN1/GluN2C expressed in Xenopus laevis oocytes assessed as remaining glutamate/glycine-induced current response at 10 uM at -40 mV holding potential by two-electrode voltage clamp method relative to glutamate/glycine.
Assay [7] addresses Glutamate NMDA receptor; Grin1/Grin2c (Rattus norvegicus, UniProt P35439+Q00961). Nature of the assay: Negative allosteric modulation of recombinant rat GluN1/GluN2C expressed in Xenopus laevis oocytes assessed as inhibition of glutamate/glycine-induced current response at -40 mV holding potential by two-electrode voltage clamp method. Type of assay: cell-based. A digest of the protocol:
as §1

Assay [8] concerns the target Ionotropic glutamate receptor NMDA 1/2D (Rattus norvegicus, UniProt P35439+Q62645). Nature of the assay: Negative allosteric modulation of recombinant rat GluN1/GluN2D expressed in Xenopus laevis oocytes assessed as inhibition of glutamate/glycine-induced current response at -40 mV holding potential by two-electrode voltage clamp method. The class given is cell-based. A digest of the protocol: as §1

For assay [9], the target named is Glutamate receptor 1 (Rattus norvegicus) (UniProt P19490). Nature of the assay: Negative allosteric modulation of recombinant rat GluA1 expressed in Xenopus laevis oocytes assessed as inhibition of glutamate-induced current response at 30 uM at -40 mV holding potential by two-electrode voltage clamp method relative to glutamate alone. The class given is cell-based. The gist of the method: (§2)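 Oocyte two-electrode voltage clamp at -40 mV holding. Test compound co-applied with agonist; response given as percent of the mean of control and recovery currents to agonist alone. Agonists: 100 µM glutamate (AMPA, kainate), 100 µM GABA (GABA receptors), 100 µM glycine (glycine receptor), 100 µM serotonin (5-HT3A), 9 µM ATP (P2X), 1 µM acetylcholine (nicotinic).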

A further assay is filed under the species Homo sapiens. The experiment in a line: Negative allosteric modulation of human GluA2 R607Q mutant expressed in Xenopus laevis oocytes assessed as inhibition of glutamate-induced current response at 30 uM at -40 mV holding potential by two-electrode voltage clamp method relative to glutamate alone. The class given is cell-based. A digest of the protocol:
as §2

Assay [10] has as its system Glutamate receptor 3 (Homo sapiens), P42263 [L513Y]. Nature of the assay: Negative allosteric modulation of human GluA3 L513Y mutant expressed in Xenopus laevis oocytes assessed as inhibition of glutamate-induced current response at 30 uM at -40 mV holding potential by two-electrode voltage clamp method relative to glutamate alone. Type of assay: cell-based. The gist of the method: as §2

The test system of assay [11] is Glutamate receptor 4 (Homo sapiens), P48058 [L505Y]. The experiment in a line: Negative allosteric modulation of human GluA4 L505Y mutant expressed in Xenopus laevis oocytes assessed as inhibition of glutamate-induced current response at 30 uM at -40 mV holding potential by two-electrode voltage clamp method relative to glutamate alone. Type of assay: cell-based. A digest of the protocol:
as §2

For assay [12], the target named is Glutamate receptor ionotropic, kainate 2 (Rattus norvegicus) (UniProt P42260). The experiment in a line: Negative allosteric modulation of rat GluK2 expressed in Xenopus laevis oocytes assessed as inhibition of glutamate-induced current response at 30 uM at -40 mV holding potential in presence of concanavalin A by two-electrode voltage clamp method relative to glutamate alone. Type of assay: cell-based. The gist of the method: as §2

Assay [13] is filed under the species Rattus norvegicus. Nature of the assay: Negative allosteric modulation of rat GABAA alpha1beta2gamma2S expressed in Xenopus laevis oocytes assessed as inhibition of GABA-induced current response at 30 uM at -40 mV holding potential by two-electrode voltage clamp method relative to GABA alone. Type of assay: cell-based. A digest of the protocol: as §2
For assay [14], the species on record is Rattus norvegicus. Nature of the assay: Negative allosteric modulation of rat GABAA rho expressed in Xenopus laevis oocytes assessed as inhibition of GABA-induced current response at 30 uM at -40 mV holding potential by two-electrode voltage clamp method relative to GABA alone. The class given is cell-based. A digest of the protocol: as §2
The target of assay [15] is T3, Glycine receptor subunit alpha-1 (Rattus norvegicus) (UniProt P07727).
T3 sequence (whole entry): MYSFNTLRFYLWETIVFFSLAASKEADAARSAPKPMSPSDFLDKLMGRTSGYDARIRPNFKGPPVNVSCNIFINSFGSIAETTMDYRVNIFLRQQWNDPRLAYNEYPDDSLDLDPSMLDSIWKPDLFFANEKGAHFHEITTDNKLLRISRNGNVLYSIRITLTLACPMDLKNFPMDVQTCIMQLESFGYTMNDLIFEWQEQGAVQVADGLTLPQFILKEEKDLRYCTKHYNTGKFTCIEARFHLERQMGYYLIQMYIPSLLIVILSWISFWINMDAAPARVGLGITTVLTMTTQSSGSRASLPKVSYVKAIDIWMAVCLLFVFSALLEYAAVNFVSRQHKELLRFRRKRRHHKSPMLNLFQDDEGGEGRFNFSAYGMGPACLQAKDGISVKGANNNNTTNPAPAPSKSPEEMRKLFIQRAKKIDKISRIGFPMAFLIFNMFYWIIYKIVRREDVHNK
The experiment in a line: Negative allosteric modulation of rat glycine alpha1 expressed in Xenopus laevis oocytes assessed as inhibition of glycine-induced current response at 30 uM at -40 mV holding potential by two-electrode voltage clamp method relative to glycine alone. Type of assay: cell-based. A digest of the protocol: as §2

The target of assay [16] is T4, 5-hydroxytryptamine receptor 3A (Rattus norvegicus) (UniProt P35563).
T4 sequence (whole entry): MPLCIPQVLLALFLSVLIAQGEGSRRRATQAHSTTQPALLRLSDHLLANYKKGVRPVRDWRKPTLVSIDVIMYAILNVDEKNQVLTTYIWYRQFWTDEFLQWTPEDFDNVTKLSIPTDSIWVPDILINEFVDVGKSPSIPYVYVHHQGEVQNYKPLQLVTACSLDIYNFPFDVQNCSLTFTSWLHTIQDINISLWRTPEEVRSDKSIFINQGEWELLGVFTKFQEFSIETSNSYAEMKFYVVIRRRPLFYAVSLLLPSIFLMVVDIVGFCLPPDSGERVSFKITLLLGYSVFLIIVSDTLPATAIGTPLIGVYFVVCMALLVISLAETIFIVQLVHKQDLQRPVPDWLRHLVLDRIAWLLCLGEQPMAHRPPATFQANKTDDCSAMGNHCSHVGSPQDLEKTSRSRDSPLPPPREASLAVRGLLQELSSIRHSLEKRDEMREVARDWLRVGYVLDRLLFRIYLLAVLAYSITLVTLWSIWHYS
Nature of the assay: Negative allosteric modulation of rat 5HT3A expressed in Xenopus laevis oocytes assessed as inhibition of serotonin-induced current response at 30 uM at -40 mV holding potential by two-electrode voltage clamp method relative to serotonin alone. The class given is cell-based. The gist of the method:
as §2

Assay [17] concerns the target CHRNA1/CHRNB1/CHRNG/CHRND (Rattus norvegicus) (UniProt P25109+P25108+P25110+P18916). Nature of the assay: Negative allosteric modulation of rat alpha1betagammadelta nACHR expressed in Xenopus laevis oocytes assessed as inhibition of acetylcholine-induced current response at 30 uM at -40 mV holding potential by two-electrode voltage clamp method relative to acetylcholine alone. Type of assay: cell-based. The gist of the method: as §2

Sequence of Glutamate receptor 3 (Homo sapiens), P42263 [L513Y] (P42263 whole entry L513Y): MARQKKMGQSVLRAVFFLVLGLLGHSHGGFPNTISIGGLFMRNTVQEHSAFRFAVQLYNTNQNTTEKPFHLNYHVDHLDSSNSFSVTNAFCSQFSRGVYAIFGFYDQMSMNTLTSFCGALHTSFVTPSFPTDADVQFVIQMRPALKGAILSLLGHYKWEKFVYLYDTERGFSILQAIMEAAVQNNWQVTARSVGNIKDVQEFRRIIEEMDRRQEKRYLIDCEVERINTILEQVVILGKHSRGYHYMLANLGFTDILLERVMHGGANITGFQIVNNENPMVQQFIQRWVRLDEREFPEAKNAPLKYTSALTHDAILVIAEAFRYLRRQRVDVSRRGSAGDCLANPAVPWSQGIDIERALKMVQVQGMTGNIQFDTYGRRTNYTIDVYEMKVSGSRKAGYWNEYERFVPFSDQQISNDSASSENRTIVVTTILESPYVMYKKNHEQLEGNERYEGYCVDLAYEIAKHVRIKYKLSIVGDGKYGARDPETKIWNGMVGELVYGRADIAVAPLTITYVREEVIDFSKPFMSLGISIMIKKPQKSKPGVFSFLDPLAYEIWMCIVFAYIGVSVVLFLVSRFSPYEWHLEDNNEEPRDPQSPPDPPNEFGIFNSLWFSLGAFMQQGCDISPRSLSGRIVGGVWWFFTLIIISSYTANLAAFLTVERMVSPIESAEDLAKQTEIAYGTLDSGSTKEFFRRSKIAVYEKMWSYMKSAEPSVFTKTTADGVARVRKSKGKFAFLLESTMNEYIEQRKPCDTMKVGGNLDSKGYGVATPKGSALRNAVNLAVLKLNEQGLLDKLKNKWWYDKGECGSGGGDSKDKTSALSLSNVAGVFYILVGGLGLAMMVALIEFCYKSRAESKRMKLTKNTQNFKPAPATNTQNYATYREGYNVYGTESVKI
Sequence of Glutamate receptor 4 (Homo sapiens), P48058 [L505Y] (P48058 whole entry L505Y): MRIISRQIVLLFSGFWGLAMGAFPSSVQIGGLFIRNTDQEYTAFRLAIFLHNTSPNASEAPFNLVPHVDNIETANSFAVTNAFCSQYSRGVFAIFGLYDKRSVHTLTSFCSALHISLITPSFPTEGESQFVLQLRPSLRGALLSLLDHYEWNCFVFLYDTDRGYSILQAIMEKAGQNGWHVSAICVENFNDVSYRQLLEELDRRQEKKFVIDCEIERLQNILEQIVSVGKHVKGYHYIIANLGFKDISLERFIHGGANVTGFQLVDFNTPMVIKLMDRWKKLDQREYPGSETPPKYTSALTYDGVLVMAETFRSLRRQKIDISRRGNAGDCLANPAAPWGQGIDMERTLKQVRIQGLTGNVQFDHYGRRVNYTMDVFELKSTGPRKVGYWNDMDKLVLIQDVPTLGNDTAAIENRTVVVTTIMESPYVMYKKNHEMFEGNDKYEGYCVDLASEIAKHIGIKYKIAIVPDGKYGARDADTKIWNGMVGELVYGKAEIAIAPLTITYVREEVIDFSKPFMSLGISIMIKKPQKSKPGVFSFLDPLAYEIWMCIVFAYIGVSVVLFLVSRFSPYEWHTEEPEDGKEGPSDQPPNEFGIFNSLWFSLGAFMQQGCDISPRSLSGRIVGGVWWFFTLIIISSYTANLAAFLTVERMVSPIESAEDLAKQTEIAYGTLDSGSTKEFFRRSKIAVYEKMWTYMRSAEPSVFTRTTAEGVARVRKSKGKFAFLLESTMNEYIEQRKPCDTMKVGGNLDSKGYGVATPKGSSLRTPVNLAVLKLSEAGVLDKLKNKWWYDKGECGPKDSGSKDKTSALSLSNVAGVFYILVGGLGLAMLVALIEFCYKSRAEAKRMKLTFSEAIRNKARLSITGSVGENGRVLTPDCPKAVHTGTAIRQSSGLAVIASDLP
Sequence of Glutamate receptor ionotropic, kainate 2 (Rattus norvegicus) (P42260 whole entry): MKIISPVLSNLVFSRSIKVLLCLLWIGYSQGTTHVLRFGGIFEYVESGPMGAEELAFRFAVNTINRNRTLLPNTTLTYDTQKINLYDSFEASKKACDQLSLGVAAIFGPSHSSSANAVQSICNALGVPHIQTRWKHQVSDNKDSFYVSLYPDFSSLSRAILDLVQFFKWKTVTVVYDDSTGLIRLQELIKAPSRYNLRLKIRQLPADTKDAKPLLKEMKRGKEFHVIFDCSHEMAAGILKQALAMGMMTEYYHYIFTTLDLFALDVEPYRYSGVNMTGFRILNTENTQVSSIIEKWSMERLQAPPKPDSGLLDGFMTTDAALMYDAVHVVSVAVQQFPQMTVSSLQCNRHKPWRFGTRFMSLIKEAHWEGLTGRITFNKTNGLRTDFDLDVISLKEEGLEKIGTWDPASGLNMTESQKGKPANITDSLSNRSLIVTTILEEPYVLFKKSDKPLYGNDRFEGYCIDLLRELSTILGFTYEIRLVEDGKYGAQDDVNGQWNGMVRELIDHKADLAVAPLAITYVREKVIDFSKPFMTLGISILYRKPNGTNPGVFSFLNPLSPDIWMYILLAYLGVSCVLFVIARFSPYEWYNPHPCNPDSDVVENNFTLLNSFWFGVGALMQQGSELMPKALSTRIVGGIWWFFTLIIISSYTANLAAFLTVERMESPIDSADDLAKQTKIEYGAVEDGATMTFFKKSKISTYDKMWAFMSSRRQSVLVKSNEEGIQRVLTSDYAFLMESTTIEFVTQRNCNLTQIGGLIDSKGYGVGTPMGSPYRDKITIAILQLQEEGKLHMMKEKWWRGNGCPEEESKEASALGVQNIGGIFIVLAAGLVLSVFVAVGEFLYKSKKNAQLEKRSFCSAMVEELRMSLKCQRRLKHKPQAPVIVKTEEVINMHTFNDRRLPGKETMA
Sequence of Glutamate receptor 1 (Rattus norvegicus) (P19490 whole entry): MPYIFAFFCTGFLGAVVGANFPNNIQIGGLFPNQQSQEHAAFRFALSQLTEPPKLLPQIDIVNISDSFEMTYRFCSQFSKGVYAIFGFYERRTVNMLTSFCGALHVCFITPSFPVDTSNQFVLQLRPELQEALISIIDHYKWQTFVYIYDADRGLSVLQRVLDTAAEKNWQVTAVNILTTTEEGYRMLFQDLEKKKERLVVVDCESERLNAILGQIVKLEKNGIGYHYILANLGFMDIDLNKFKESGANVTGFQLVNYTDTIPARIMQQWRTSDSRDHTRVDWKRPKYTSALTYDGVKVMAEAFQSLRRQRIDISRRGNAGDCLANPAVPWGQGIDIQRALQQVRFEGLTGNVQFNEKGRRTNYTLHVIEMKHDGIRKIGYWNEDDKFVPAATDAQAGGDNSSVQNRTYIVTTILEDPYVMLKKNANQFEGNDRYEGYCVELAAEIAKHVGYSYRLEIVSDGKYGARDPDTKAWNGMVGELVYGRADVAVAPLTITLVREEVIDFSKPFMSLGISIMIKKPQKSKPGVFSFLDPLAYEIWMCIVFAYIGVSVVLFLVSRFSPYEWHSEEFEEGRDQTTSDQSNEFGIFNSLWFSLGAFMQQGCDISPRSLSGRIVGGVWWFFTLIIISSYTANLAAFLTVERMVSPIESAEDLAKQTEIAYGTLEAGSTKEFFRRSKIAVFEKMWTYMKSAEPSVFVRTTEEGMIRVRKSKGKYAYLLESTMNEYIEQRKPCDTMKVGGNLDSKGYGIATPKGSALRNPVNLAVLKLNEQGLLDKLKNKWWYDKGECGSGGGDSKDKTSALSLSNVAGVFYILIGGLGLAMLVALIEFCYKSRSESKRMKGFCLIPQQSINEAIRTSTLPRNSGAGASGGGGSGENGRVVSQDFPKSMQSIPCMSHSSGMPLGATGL

The IC50 is the concentration that inhibits the measured activity by half. As to `O=C(NNC(=O)c1ccc(CNS(=O)(=O)c2ccc(F)c(Cl)c2)cc1)c1ccccc1`, the residual activity in assay [1] is < 15%; in assay [2], < 15%; in assay [4] it was 88%; in [5], 5.1%; in [6], 95%. Also, the IC50 in assay [3] amounted to 170 nM.
Take `CCN(CC)C(=O)Oc1ccc(C(=O)Nc2cccc3cc[nH]c23)cc1`: the IC50 in assay [7] was found to be 3700 nM; in [8], 2200 nM. Moreover, the inhibition entry (in assay [9]; in the assay filed under Homo sapiens; in [10]; in assay [11]; in [12]; in the assay listed under Rattus norvegicus [13]) was “Active” throughout. In addition, the inhibition entry in the assay listed under Rattus norvegicus [14] was “Active”. The inhibition result in assay [15], in [16] and in assay [17] was “inactive” in each case. Moreover, the figures for the residual activity in [4] and in assay [6] were 16% and 24%, respectively.
